Reference: paper PMC10993246 (ACS Omega, 2024)
Residues, ends and D or L forms follow the SMILES beside them.

How the values were obtained:
[1] = tested on: L929 cells; assay: Cell proliferation / cytotoxicity MTT assay; format: cell-based; details: 48 h; for toxicity toward the cells: L929 cells, 10, 25, 50 and 100 μM, IC50 values could not be calculated
Procedure, shortened: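 L929 cells were seeded at 0.5 × 10^4 cells per well and held 24 h in complete medium. Fluorescein-labelled and unlabelled test peptides were then added at 10, 25, 50 and 100 μM for 48 h. MTT was applied for 4 h at 37 °C in the dark, formazan was dissolved in DMSO, and A570 was read. % viability = treated/untreated absorbance; mean ± SD; two-way ANOVA.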

[2] = tested on: mouse fibroblast 3T3 cells; details: cell fixation conditions, ref 36 (Rhee et al.); cited from earlier work
[3] = tested on: 3T3 cells; assay: Membrane penetrability, fixed cells, fluorescence and confocal microscopy; format: cell-based, mouse; details: fixed 3T3 cells, 50 μM in PBS, 6 h, 4 °C, confocal microscopy
[4] = ref 43 (Futaki et al.); cited from earlier work

Compound	toxicity toward the cells [1]	cellular viability at 25 and 50 μM compared to 10 μM ([1]; L929 cells)	localization of CPPs [4]	also measured
CC(C)C[C@H](NC(=O)[C@H](CO)NC(=O)CNC(=O)[C@@H](N)C(C)C)C(=O)N[C@@H](CCCNC(=N)N)C(=O)O [VGSLR] (H-VGSLR-OH)	did not show any significant toxicity	increased progressively		
CSIPPEVKFNPFVYLI [C105Y]				localization of the fluorescent-tagged peptide [2]: enriched fluorescence signal in the nucleus in addition to being present in the cytoplasm
FITC-VGSLR	does not show any toxicity	increased progressively		cell proliferation compared to the untreated cells ([1]; L929 cells, 50 μM, absorbance 570 nm, p < 0.0001): higher proliferation; cell viability at 100 μM ([1]; L929 cells, 100 μM): reduced viability; subcellular localization [3]: localization of the peptide at the nucleus was more than that in the cytoplasm
GRRRRRRRRRPPQ [R9-TAT]			in both the cytoplasm and nucleus	
Tat-(48–60): CPP reported by Futaki et al. (GRKKRRQRRRAHQ; UniProt P04608 48-60, looked up, fragment)			in both the cytoplasm and nucleus	
